Source: ChEMBL document CHEMBL4024769, “Synthesis and Investigation of Photophysical and Biological Properties of Novel S-Containing Bacteriopurpurinimides” (J Med Chem, 2017)
The source made the active and inactive calls. The calls are words filed in the database; no cut-off is given here.

Legend:
[1] = tested on: Sarcoma M1; test: (§1) Phototoxicity against rat Sarcoma M1 cells implanted in rat assessed as coagulative tumor necrosis at 2.5 mg/kg, ip administered as single dose on day 11 post inoculation followed by 300 J/cm2 irradiation after 2.5 to 3 hrs measured on day 2 post photodynamic therapy by hematoxylin and eosin staining based assay; format: functional, organism-based
[2] = Drug uptake in tumor of F1 mouse implanted with mouse S37 cells assessed as normalized fluorescence units at 2.5 mg/kg, iv measured after 30 mins in presence of He-Ne laser radiation by local fluorescence spectroscopic analysis; format: ADME, organism-based, Neoplasm; settings: in vivo, 0.5 h
Procedure, shortened: (§2)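 S37 sarcoma-bearing immunocompetent F1 mice (18−22 g) given PS 2.5 mg/kg iv. Animals sacrificed at 0.25, 0.5, 2, 4 and 24 h, with three animals per time point. Skin, tumor and organ samples were read ex vivo by contact local fluorescence spectroscopy under He−Ne 632.8 nm excitation. Integrated 640−900 nm emission was normalized to the backscattered laser signal to give FN.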

[3] = Drug uptake in skin tumor of F1 mouse implanted with mouse S37 cells assessed as normalized fluorescence at 2.5 mg/kg, iv measured after 30 mins post injection in presence of He-Ne laser radiation by local fluorescence spectroscopic analysis; format: ADME, organism-based; settings: in vivo, 0.5 h; procedure, shortened: as §2
[4] = as §1, with “as volume of” for “as coagulative”, “tumor parenchyma” for “tumor necrosis”, “11 after” for “11 post”, “day 1” for “day 2”, “assay (reference value: 69 +/- 6%)” for “assay”; format: functional
Procedure, shortened: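 Rat M1 sarcoma was implanted subcutaneously in the left thigh, with randomisation on day 10. A single 2.5 mg/kg ip dose was given on day 11, then 810 nm laser (0.51 W/cm2, 300 J/cm2, 10 min) after 2.5−3 h. Tumours were sectioned on days 1, 3 and 12 after PDT (controls days 12, 14, 23), five animals per point. Parenchyma and necrotic zone volumes were estimated on hematoxylin and eosin staining.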

[5] = Phototoxicity against mouse S37 cells implanted in F1 mouse assessed as tumor growth inhibition at 2.5 mg/kg, iv preincubated for 15 mins with subsequent 150 J/cm2 irradiation measured on day 11 post irradiation relative to control; format: functional; settings: S37, light or radiation study, read-out: TGI
Procedure, shortened: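 S37 sarcoma mice treated on day 7 of tumor growth with compound iv; tumors 140–160 mm3 beforehand, droperidol 0.25 mg ip as anesthetic. LED irradiation at 800 ± 21 nm, 100 mW/cm2, 150 J/cm2, given 15 or 30 min after dosing. Controls got iv 0.9% NaCl. Volume = d1×d2×d3×0.52; TGI = […]×100%.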

Compound | Activity [1] | Flu intensity [2] | Flu intensity [3] | Activity [4] | inhibition in vivo at 2.5 mg/kg [5]
CCCO/N=C(\C)c1c(C)c2cc3nc(c4c5[nH]c(cc6nc(cc1[nH]2)[C@@H](C)[C@@H]6CC)c(C)c5C(=O)N(OCCC)C4=O)[C@H](CCC(=O)NCCSSCCNC(=O)CC[C@@H]1c2nc(cc4[nH]c(cc5nc(cc6[nH]c7c2C(=O)N(OCCC)C(=O)c7c6C)[C@H](CC)[C@H]5C)c(/C(C)=N/OCCC)c4C)[C@H]1C)[C@H]3C | Active | 4 RU | 2.2 RU | 39% | 
CCCO/N=C(\C)c1c(C)c2cc3nc(c4c5[nH]c(cc6nc(cc1[nH]2)[C@H](C)[C@H]6CC)c(C)c5C(=O)N(OCCC)C4=O)[C@@H](CCC(=O)OC)[C@@H]3C |  |  |  |  | 100%
